# From PMC9134407 (ACS Omega, 2022)
# Experiments:
# [1] = Cell-Titer Blue cytotoxicity assay; type: cell-based; settings: human, HEK293T cells
# [2] = molecular target: T1, human FXR (Homo sapiens, UniProt Q96RI1); assay: cell-based luciferase reporter assay; settings: for inhibition at 10 µM: HEK-293T
# T1 sequence (Q96RI1 1-486): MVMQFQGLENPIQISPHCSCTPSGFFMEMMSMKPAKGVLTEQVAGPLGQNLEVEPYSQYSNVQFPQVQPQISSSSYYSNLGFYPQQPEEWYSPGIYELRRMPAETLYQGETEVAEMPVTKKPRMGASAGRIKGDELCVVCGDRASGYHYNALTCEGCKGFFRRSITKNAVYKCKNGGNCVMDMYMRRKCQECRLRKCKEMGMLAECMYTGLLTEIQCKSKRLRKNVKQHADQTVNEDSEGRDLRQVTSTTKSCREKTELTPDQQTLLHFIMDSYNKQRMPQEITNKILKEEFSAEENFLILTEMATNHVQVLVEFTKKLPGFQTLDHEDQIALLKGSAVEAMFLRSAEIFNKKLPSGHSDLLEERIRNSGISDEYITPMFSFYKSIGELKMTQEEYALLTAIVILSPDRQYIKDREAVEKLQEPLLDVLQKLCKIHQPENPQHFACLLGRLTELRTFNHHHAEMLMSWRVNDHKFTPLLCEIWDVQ
# Method in brief: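 HEK293T cells transiently cotransfected with a human FXR expression vector and an SHP promoter luciferase reporter (SHP-luc). Transactivation was driven by GW4064 at 10 μM, with or without test compound. FXR-dependent reporter activity was read as luciferase signal.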
# [3] = system: FXR; settings: read-out: IC50 FXR antagonist; cited from earlier work
SMILES,inhibition at 10 µM [2] [%],IC50 [2] [µM],viability at 10 µM [1] [%],viability [1] [%],IC50 [3] [µM]
CC(C)CCC[C@@H](C)[C@H]1CCC([C@@H]2CC[C@H]3C[C@H](O)CC[C@]3(C)C2=O)[C@]1(C)C/C=C/C(=O)O (stereo partly shown) [Compound 7],76.3 ± 1.9,–,> 100,–,–
CC(C)CCC[C@@H](C)[C@H]1CCC([C@@H]2CC[C@H]3C[C@H](O)CC[C@]3(C)C2=O)[C@]1(C)CCCC(=O)O (stereo partly shown) [Compound 8],85.8 ± 2.4,7.7,> 100,41.1,–
"C[C@H](CCC(=O)NCC(=O)O)[C@H]1CC[C@H]2[C@@H]3[C@@H](O)C[C@@H]4C[C@H](O)CC[C@]4(C)[C@H]3CC[C@]12C [GUDCA, glycoursodeoxycholic acid]",–,–,–,–,77.2
"C[C@H](CCC(=O)O)[C@H]1CC[C@H]2[C@@H]3[C@H](O)[C@H](O)[C@@H]4C[C@H](O)CC[C@]4(C)[C@H]3CC[C@]12C [HCA, hyocholic acid, reference compound]",–,27.3,–,> 100,70.1
"C[C@H](CCC(=O)NCCS(=O)(=O)O)[C@H]1CC[C@H]2[C@@H]3[C@@H](O)C[C@@H]4C[C@H](O)CC[C@]4(C)[C@H]3CC[C@]12C [TUDCA, tauroursodeoxycholic acid]",–,–,–,–,75.1

# The next lines start with results.
inhibition at 10 µM [2] [%],IC50 [2] [µM],SMILES,viability at 10 µM [1] [%],viability [1] [%],IC50 [3] [µM]
54.7 ± 6.2,–,CC(=O)O[C@@H]1CC[C@]2(C)C(=O)[C@H](C3CC[C@H]([C@H](C)CCCC(C)C)[C@@]3(C)CC(=O)O)CC[C@H]2C1 (stereo partly shown) [Compound 3a],> 100,–,–
24.9 ± 2,–,CC(=O)O[C@H]1CC[C@]2(C)C(=O)[C@H](C3CC[C@H]([C@H](C)CCCC(C)C)[C@@]3(C)CC(=O)O)CC[C@H]2C1 (stereo partly shown) [Compound 3b],> 100,–,–
53.1 ± 4.9,–,CC(C)CCC[C@@H](C)[C@H]1CCC([C@@H]2CC[C@H]3C[C@H](O)CC[C@]3(C)C2=O)[C@]1(C)CC(=O)O (stereo partly shown) [Compound 4a],> 100,–,–
14.1 ± 4.1,–,CC(C)CCC[C@@H](C)[C@H]1CCC([C@@H]2CC[C@H]3C[C@@H](O)CC[C@]3(C)C2=O)[C@]1(C)CC(=O)O (stereo partly shown) [Compound 4b],> 100,–,–
